Active and inactive are the calls of the source. No cut-off for these calls is given here.
Experiments:
P388 [1] = test: In vitro antitumor activity in the culture media (that produced 50% inhibition of the P388 leukemia cell growth as compared to the untreated cells); b=Inactive at 10E-4 M; type: functional, cell-based; details: Mus musculus
Procedure, shortened: (§1)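 L1210 leukemia and P388 lymphoid neoplasm cells kept in RPMI-1640 with 10% heat-inactivated fetal calf serum. Seeded at 5 × 10⁴ cells/mL, then grown 48 h at 37 °C with compound at 4-5 log doses. Growth counted by Coulter counter and expressed as % of control tubes. ID50 is the dose giving 50% growth inhibition.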

L1210 [2] = test: In vitro antitumor activity in the culture media (that produced 50% inhibition of the L1210 leukemia cell growth as compared to the untreated cells); b=Inactive at 10E-4 M; type: functional, cell-based; details: Mus musculus; procedure, shortened: as §1
[3] = test system: Vesicular stomatitis virus; test: In vitro antiviral activity (virus ratings (VR)) determined by comparing CPE development in drug-treated cells (T) and Vesicular stomatitis virus control cells; type: functional
Vaccinia virus = test: In vitro antiviral activity (virus ratings (VR)) determined by comparing CPE development in drug-treated cells (T) and Vaccinia virus control cells; type: functional, Orthopoxvirus vaccinia
Human respirovirus 3 [4] = test: In vitro antiviral activity (virus ratings (VR)) determined by comparing CPE development in drug-treated cells (T) and Parainfluenza type 3 virus control cells; type: functional
Human alphaherpesvirus 1 = test: In vitro antiviral activity (virus ratings (VR)) determined by comparing CPE development in drug-treated cells (T) and HSV-1 virus control cells; type: functional
[5] = Toxic level was evaluated; None; type: ADME
Human respirovirus 3 [6] = test: In vitro antiviral activity (virus ratings (VR)) determined by comparing CPE development in drug-treated cells (T) and Parainfluenza type 3 virus control cells.; type: functional
L1210 [7] = test: In vitro antitumor activity in the culture media (that produced 50% inhibition of the L1210 leukemia cell growth as compared to the untreated cells); Inhibition at 10E-5; type: functional, Mus musculus
P388 [8] = test: In vitro antitumor activity in the culture media (that produced 50% inhibition of the P388 leukemia cell growth as compared to the untreated cells); b=Inactive at 10E-4; type: functional, cell-based; details: Mus musculus; procedure, shortened: as §1
L1210 [9] = test: In vitro antitumor activity in the culture media (that produced 50% inhibition of the L1210 leukemia cell growth as compared to the untreated cells); type: functional; details: Mus musculus, read-out: ID50 (the source's name)
Procedure, shortened: (§2)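 L1210 or P388 cells kept in RPMI-1640 with 10% heat-inactivated fetal calf serum and seeded in tubes at 5 × 10⁴ cells/mL. Grown with compound at 4-5 log doses for 48 h at 37 °C. Cells counted electronically, growth expressed as % of untreated control tubes, and the dose giving 50% growth inhibition (ID₅₀) determined.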

P388 [10] = test: In vitro antitumor activity in the culture media (that produced 50% inhibition of the P388 leukemia cell growth as compared to the untreated cells); Inhibition at 10E-4; type: functional, Mus musculus
P388 [11] = test: In vitro antitumor activity in the culture media (that produced 50% inhibition of the P388 leukemia cell growth as compared to the untreated cells); type: functional; details: Mus musculus, read-out: ID50 (the source's name); procedure, shortened: as §2
[12] = test system: Vesicular stomatitis virus; test: In vitro antiviral activity (virus ratings (VR)) determined by comparing CPE development in drug-treated cells (T) and VSV virus control cells; type: functional
P388 [13] = test: In vitro antitumor activity in the culture media (that produced 50% inhibition of the P388 leukemia cell growth as compared to the untreated cells); Inhibition at 10E-5; type: functional, Mus musculus

Compound | ID50 (P388 [1]) | ID50 (L1210 [2]) | Virus rating [3] | Virus rating (Vaccinia virus) | Virus rating (Human respirovirus 3 [4]) | Virus rating (Human alphaherpesvirus 1) | Toxic level [5] | Virus rating (Human respirovirus 3 [6]) | Inhibition (L1210 [7]) [%] | ID50 (P388 [8]) | IC50 (L1210 [9]) [µM] | Inhibition (P388 [10]) [%] | IC50 (P388 [11]) [µM] | Virus rating [12] | Inhibition (P388 [13]) [%]
Nc1cc2ncn([C@H]3C[C@H](O)[C@@H](CO)O3)c2c(O)n1 | Inactive at 10^-4M | Inactive at 10^-4M | 1.06 | 1.42 | 0.92 | 0.8 | Not Active | – | – | – | – | – | – | – | –
NC(=O)c1ncn([C@@H]2O[C@H](CO)[C@@H](O)[C@H]2O)n1 [RIBAVIRIN] | – | – | 0.8 | 1.2 | – | 0.6 | Not Active | 1.3 | – | – | – | – | – | – | –
Nc1cc2c(ncn2[C@@H]2C[C@H](O)[C@@H](CO)O2)c(O)n1 | – | – | 0.8 | 1.65 | – | 1 | Not Active | 0.7 | 45 | Inactive at 10^-4M | – | – | – | – | –
Nc1cc2[nH]cnc2c(=O)[nH]1 [DEZAGUANINE] | – | – | 1.55 | 1.55 | 0.98 | 1.4 | – | – | – | – | 62 | 39 | – | – | –
Nc1cc2c(ncn2[C@@H]2O[C@H](CO)[C@@H](O)[C@H]2O)c(=O)[nH]1 | – | – | 1.5 | 1.5 | – | 1.4 | – | 1.18 | – | – | 18 | – | 16 | – | –
Nc1cc2c(ncn2[C@@H]2O[C@@H]3COP(=O)(O)O[C@H]3[C@H]2O)c(O)n1 | – | – | 1 | 1.15 | – | 1.02 | – | 0.62 | – | – | 4.1 | – | 45 | – | –
NNc1cc2ncnc-2c(O)n1N | – | – | 0 | 0.15 | – | 0.05 | – | 0.03 | – | – | 35 | – | 62 | – | –
Nc1cc2c(ncn2C2O[C@H](CO)[C@@H](O)[C@H]2O)c(=O)n1N (some centres not stated) | Inactive at 10^-4M | Inactive at 10^-4M | – | 1.25 | – | 0.25 | – | 0.3 | – | – | – | – | – | 0.45 | –
Nc1cc2ncn([C@@H]3C[C@H](O)[C@@H](CO)O3)c2c(O)n1 | – | – | 0.35 | 1.18 | – | 0.3 | – | 0.22 | – | – | 80 | – | – | – | 31
Nc1cc2c(ncn2[C@H]2C[C@H](O)[C@@H](CO)O2)c(O)n1 | – | – | 1.03 | 1.72 | – | 1.28 | Not Active | 1.45 | – | – | 20 | – | 42 | – | –

From ChEMBL document CHEMBL1122625, “Synthesis and antiviral/antitumor activities of certain 3-deazaguanine nucleosides and nucleotides” (J Med Chem, 1984)
